The results in this text go back to ChEMBL document CHEMBL3856216, “Development of 4,5-dihydro-benzodiazepinone derivatives as a new chemical series of BRD4 inhibitors” (Eur J Med Chem, 2016).

The source made the active and inactive calls. No cut-off for these calls is given here. A value given as a limit tells only on which side of the number the result lay.

Assay [1] has as its target T1, Bromodomain-containing protein 4 (Homo sapiens, UniProt O60885). Briefly: Inhibition of human His-tagged BRD4 BD1 (49 to 170 residues) at 30 uM using H-SGRGK(Ac)GGK(Ac)GLGK-(Ac)GGAK(Ac)RHRK(Biotin)-OH as substrate preincubated for 30 mins followed by substrate addition measured after 30 mins by TR-FRET assay relative to control. In a few lines: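 BRD4 bromodomain 1 was tested using a TR-FRET assay kit. Percent inhibition was measured at a single concentration of 30, in triplicate, and reported as mean ± SD.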
Background: Time-resolved FRET reads energy transfer from a long-lived donor to a nearby acceptor.

In assay [2] the target is T1, Bromodomain-containing protein 4. Description: Inhibition of human BRD4 BD2 (342 to 460 residues) at 30 uM preincubated for 30 mins followed by substrate addition measured after 30 mins by TR-FRET assay.
The nature of assay [3]: Cytotoxicity against human MV4-11 cells assessed as decrease in cell viability after 24 hrs by MTT assay. It counts as functional, cell-based. The note with it: MV4-11, 24 h. In general terms: Tetrazolium dyes change colour on reduction, which living cells bring about.
The nature of assay [4]: (§1) Cytotoxicity against human HL60 cells assessed as decrease in cell viability after 24 hrs by MTT assay. It is filed as functional, cell-based. The note with it: HL-60, 24 h.
Assay [5] is described as follows: (§2) Cytotoxicity against human U937 cells assessed as decrease in cell viability after 24 hrs by MTT assay. It counts as functional, cell-based. The settings on record: U-937, 24 h.
Assay [6] has as its target T1, Bromodomain-containing protein 4. Description: Inhibition of human BRD4 BD2 (342 to 460 residues) at 30 uM preincubated for 30 mins followed by substrate addition measured after 30 mins by TR-FRET assay relative to control. In a few lines: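 BRD4 BD2 percent inhibition was measured at a single concentration of 30, in triplicate, and reported as mean ± SD.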
The target is the same in assay [7]. Briefly: Inhibition of human His-tagged BRD4 BD1 (49 to 170 residues) using H-SGRGK(Ac)GGK(Ac)GLGK-(Ac)GGAK(Ac)RHRK(Biotin)-OH as substrate preincubated for 30 mins followed by substrate addition measured after 30 mins by TR-FRET assay.
Assay [8] is described as follows: Induction of apoptosis in human HL60 cells assessed as upregulation of Bax expression at 1 to 10 uM after 24 hrs by Western blot method. The note with it: HL-60. It is filed as functional, cell-based. In a few lines: (§3)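 HL-60 cells were treated for 24 h. Lysates were then immunoblotted for Bax, Bcl-2, pro-caspase 3, active caspase 3 and Brd4.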
(A western blot detects proteins with antibodies after separation by electrophoresis.)

For assay [9], the system named is HL-60. Description: Induction of apoptosis in human HL60 cells assessed as viable cells at 5 uM by annexin V-FITC/propidium iodide staining-based flow cytometric analysis (reference value: 84.22%). It counts as functional. The note with it: read-out: Activity.
For assay [10], the system named is HL-60. Briefly: Induction of apoptosis in human HL60 cells assessed as viable cells at 1 uM by annexin V-FITC/propidium iodide staining-based flow cytometric analysis (reference value: 84.22%). The settings on record: read-out: Activity. It is filed as functional.
For assay [11], the system named is HL-60. Described as §1. It counts as functional, cell-based.
Assay [12] relates to HL-60. Description: Induction of apoptosis in human HL60 cells assessed as early apoptotic cells at 10 uM by annexin V-FITC/propidium iodide staining-based flow cytometric analysis (reference value: 8.23%). It counts as functional.
Assay [13] deals with HL-60. Briefly: Induction of apoptosis in human HL60 cells assessed as early apoptotic cells at 5 uM by annexin V-FITC/propidium iodide staining-based flow cytometric analysis (reference value: 8.23%). It counts as functional.
In assay [14] the test system is HL-60. Description: Induction of apoptosis in human HL60 cells assessed as late apoptotic cells at 10 uM by annexin V-FITC/propidium iodide staining-based flow cytometric analysis (reference value: 6.92%). It counts as functional.
Assay [15] has as its system HL-60. Description: Induction of apoptosis in human HL60 cells assessed as necrotic cells at 5 uM by annexin V-FITC/propidium iodide staining-based flow cytometric analysis (reference value: 0.13%). It is filed as functional.
A further assay deals with U-937. The description is as §2. It is filed as functional, cell-based.
Assay [16] has as its system HL-60. Briefly: Induction of apoptosis in human HL60 cells assessed as necrotic cells at 1 uM by annexin V-FITC/propidium iodide staining-based flow cytometric analysis (reference value: 0.13%). It is filed as functional.
Assay [17] deals with HL-60. Description: Induction of apoptosis in human HL60 cells assessed as early apoptotic cells at 1 uM by annexin V-FITC/propidium iodide staining-based flow cytometric analysis (reference value: 8.23%). It is filed as functional.
The subject of assay [18] is HL-60. Briefly: Induction of apoptosis in human HL60 cells assessed as late apoptotic cells at 5 uM by annexin V-FITC/propidium iodide staining-based flow cytometric analysis (reference value: 6.92%). It is filed as functional.
Assay [19] has as its system HL-60. Briefly: Induction of morphological changes in human HL60 cells at 1 to 10 uM after 24 hrs by Hoechst 33258 staining-based fluorescence microscopy. It counts as functional, cell-based. The method in brief:
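HL-60 cells were cultured with different concentrations and stained with Hoechst 33258. Apoptotic nuclear morphology was examined under an inverted microscope.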

Assay [20] has as its system HL-60. Briefly: Induction of apoptosis in human HL60 cells assessed as caspase-3 cleavage at 1 to 10 uM after 24 hrs by Western blot method. It counts as functional, cell-based. In a few lines: as §3
Assay [21] concerns HL-60. Description: Induction of apoptosis in human HL60 cells assessed as necrotic cells at 10 uM by annexin V-FITC/propidium iodide staining-based flow cytometric analysis (reference value: 0.13%). It counts as functional.
Assay [22] concerns HL-60. Description: Induction of apoptosis in human HL60 cells assessed as viable cells at 10 uM by annexin V-FITC/propidium iodide staining-based flow cytometric analysis (reference value: 84.22%). The settings on record: read-out: Activity. It is filed as functional.
Assay [23] deals with HL-60. Description: Induction of apoptosis in human HL60 cells assessed as downregulation of Bcl-2 expression at 1 to 10 uM after 24 hrs by Western blot method. It counts as functional, cell-based. In a few lines: as §3
Assay [24] deals with HL-60. Description: Induction of apoptosis in human HL60 cells assessed as late apoptotic cells at 1 uM by annexin V-FITC/propidium iodide staining-based flow cytometric analysis (reference value: 6.92%). It counts as functional.
Assay [25] can be described thus: Downregulation of BRD4 expression in human HL60 cells at 1 to 10 uM after 24 hrs by Western blot method. It is filed as functional, cell-based. The note with it: HL-60. The method in brief:
as §3

As usually defined, the inhibition is the share of the control response that was lost under treatment. A lower inhibition goes with a weak effect. In [1], `Cc1noc(C)c1NC(=O)c1ccccc1` came in with an inhibition below 20%.

The term IC50 denotes the midpoint of a concentration-inhibition curve. On to `COc1cc(C(=O)N2c3ccccc3NC(=O)C2C)cc(-c2ccccc2)c1` (stereo not drawn), for which the half-maximal inhibitory concentration (IC50) in assay [2] was above 20 µM; in assay [3] it was 17.6 µM; in [4], 9.25 µM; in assay [5], above 20 µM; in assay [7] it was 6.25 µM. Besides, the inhibition turned out to be 88.7% in assay [1] and 36.2% in assay [6].

In [1], `CC1C(=O)Nc2ccccc2N1C(=O)c1ccc2ccccc2c1` (stereo not drawn) displayed an inhibition below 20%.

The molecule `Cc1noc(C)c1NC(=O)c1ccc2ccccc2c1` yielded an inhibition in [1] of 23.1%.

`O=C1CCN(C(=O)c2ccccc2)c2ccccc2N1`: in assay [1], the inhibition amounted to 32.4%.

Take `O=C1CCCc2c1ccn2C(=O)c1cccnc1`: the inhibition in [1] is 34.2%.

With `CC1C(=O)Nc2ccccc2N1C(=O)c1cccc(-c2ccccc2)c1` (stereo not drawn), the IC50 in [2] is above 20 µM; in [3] it was 13.2 µM; in [4] it was 11.4 µM; in assay [5], above 20 µM; in assay [7], 7.42 µM. The inhibition in [1] turned out to be 72.4%; in assay [6], 23.1%.

`Cc1noc(C)c1NC(=O)c1cccc(-c2ccccc2)c1` had an inhibition in assay [1] of 46.2%.

Take `CC1C(=O)Nc2ccccc2N1C(=O)c1ccccc1` (stereo not drawn): in [1], the inhibition is below 20%.

As to `COc1cc(C(=O)n2ccc3c2CCCC3=O)cc(-c2ccccc2)c1`, in [1], the inhibition was determined as 22.8%.

In assay [1], `Cc1noc(C)c1NC(=O)c1cccnc1` registered an inhibition of 32.6%.

Regarding `COc1cc(C(=O)Nc2c(C)noc2C)cc(-c2ccccc2)c1`, the IC50 is above 20 µM in [2]; 19.2 µM in assay [3]; 17.1 µM in [4]; above 20 µM in assay [5]; 8.24 µM in assay [7]. Moreover, the inhibition was determined as 64.5% in assay [1] and 36.3% in assay [6].

On to `COc1cc(C(=O)N2CCC(=O)Nc3ccccc32)cc(-c2ccccc2)c1`, for which the IC50 in assay [2] was 9.14 µM; in assay [3], 9.61 µM; in [4], 8.24 µM; in [5], 18.2 µM; in assay [7], 2.74 µM. For the same molecule, the inhibition in assay [1] was found to be 88.8%; in assay [6], 67.1%.

Molecule `O=C1CCN(C(=O)c2cccnc2)c2ccccc2N1` yielded an inhibition in assay [1] of 45.2%.

`O=C1CCN(C(=O)c2cccc(-c3ccccc3)c2)c2ccccc2N1`: the outcome (in assay [8]; in the assay on HL-60 [19]; with HL-60 [20]; in the assay on HL-60 [23]; in [25]) was Active. Further, the IC50 in [2] was 11.2 µM; in [3], 4.21 µM; in assay [4], 4.02 µM; in assay [5], above 20 µM; in [7], 1.25 µM. For the same molecule, the viability at 5 µM with HL-60 [9] was determined as 45%. In addition, in the assay on HL-60 [10], the viability at 1 µM was found to be 81.4%. For the same molecule, the Activity result was “Dose-dependent effect” in the assay with HL-60 [11]; 17.73% with HL-60 [12]; 21.63% with HL-60 [13]; 45.46% with HL-60 [14]; 0.9% in the assay with HL-60 [15]; “Dose-dependent effect” in the assay with U-937. In addition, the Activity is 0.11% with HL-60 [16]; 10.15% in the assay with HL-60 [17]; 32.51% in the assay with HL-60 [18]; 1.96% in the assay with HL-60 [21]; 8.32% in the assay on HL-60 [24]. Also, the inhibition in assay [1] was found to be 96.1%; in assay [6], 54.2%. Besides, in the assay with HL-60 [22], the viability at 10 µM is 34.9%.

In the case of `O=C1CCN(C(=O)c2ccc3ccccc3c2)c2ccccc2N1`, the inhibition in [1] came out at 25.3%.

For `COc1ccccc1S(=O)(=O)Nc1ccc2c(c1)CN(C)C(=O)N2`, the IC50 in [3] was 7.75 µM; in assay [4] it was 2.19 µM; in assay [5] it was above 20 µM.

Regarding `O=C1CCCc2c1ccn2C(=O)c1cccc(-c2ccccc2)c1`, in assay [1], the inhibition was found to be 32.1%.

For the molecule `Cc1sc2c(c1C)C(c1ccc(Cl)cc1)=N[C@@H](CC(=O)OC(C)(C)C)c1nnc(C)n1-2`, the figures for the IC50 in [3], in assay [4] and in assay [5] were 6.4 µM, 5.3 µM and above 20 µM, respectively.

On to `COc1cc(OC)c2c(=O)[nH]c(-c3cc(C)c(OCCO)c(C)c3)nc2c1` [APABETALONE], for which the IC50 in assay [3], in assay [4] and in assay [5] was above 20 µM throughout.

With `O=C1CCCc2c1ccn2C(=O)c1ccccc1`, the inhibition in assay [1] is below 20%.

Take `O=C1CCCc2c1ccn2C(=O)c1ccc2ccccc2c1`: in assay [1], the inhibition amounted to 23.1%.

With `CC1C(=O)Nc2ccccc2N1C(=O)c1cccnc1` (stereo not drawn), the inhibition in assay [1] is below 20%.
